Among the data in ChEMBL document CHEMBL1143553, “Muscarinic allosteric enhancers of ligand binding: pivotal pharmacophoric elements in hexamethonio-type agents” (J Med Chem, 2005) are pEC50 diss, p alpha and pKA values, retold here.

Format in all cases: tissue-based
For assay [1], the target named is T1, Muscarinic acetylcholine receptor M2 (Sus scrofa) (UniProt P06199).
T1 sequence (whole entry): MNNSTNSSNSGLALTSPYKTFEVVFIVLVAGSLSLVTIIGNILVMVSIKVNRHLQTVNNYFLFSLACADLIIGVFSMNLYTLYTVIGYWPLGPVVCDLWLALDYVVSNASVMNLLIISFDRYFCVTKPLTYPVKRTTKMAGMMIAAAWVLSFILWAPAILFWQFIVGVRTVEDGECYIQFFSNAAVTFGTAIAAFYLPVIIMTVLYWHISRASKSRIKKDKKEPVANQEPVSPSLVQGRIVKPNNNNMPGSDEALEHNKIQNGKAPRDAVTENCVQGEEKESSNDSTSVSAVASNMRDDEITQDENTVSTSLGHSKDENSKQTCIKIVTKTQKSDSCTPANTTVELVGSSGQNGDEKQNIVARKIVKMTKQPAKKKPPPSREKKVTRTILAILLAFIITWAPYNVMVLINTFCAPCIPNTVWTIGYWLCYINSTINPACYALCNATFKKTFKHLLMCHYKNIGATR
Put plainly: Inhibition of [3H]NMS dissociation from muscarinic acetylcholine receptor M2 of pig heart ventricle homogenates; n=6. Summed up: (§1)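 Two-point kinetic dissociation assay in porcine heart homogenates (M2) at 37 °C, 3 mM MgHPO4/50 mM Tris-HCl, pH 7.3. Membranes were preincubated 30 min with 0.2 nM [3H]NMS. Dissociation was started by 1 µM atropine alone or plus test compound, and specific binding measured at t = 0 and 10. Apparent k-1 relative to control was plotted against log concentration and fitted by four-parameter logistic (slope unity) for EC50,diss.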

Assay [2] deals with T1, Muscarinic acetylcholine receptor M2 (Sus scrofa). As to the kind of experiment: Cooperativity for muscarinic acetylcholine receptor M2 of pig heart ventricle homogenates; n=4. In short, it runs like this:
(§2)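 Pig heart ventricle homogenate (M2) equilibrium binding at 37 °C in 3 mM MgHPO4/50 mM Tris-HCl, pH 7.3. Increasing concentrations of test compound were incubated with membranes and 0.2 nM [3H]NMS. Incubation time for equilibrium in presence of allosteric agent was computed from dissociation kinetics. Nonspecific binding was defined with 1 µM atropine. Bound and free were separated by vacuum filtration, with scintillation counting.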

The target is the same in assay [3]. As to the kind of experiment: Affinity for muscarinic acetylcholine receptor M2 of pig heart ventricle homogenates; n=4. In short, it runs like this: as §2
For assay [4] the target is unchanged. As to the kind of experiment: Inhibition of [3H]NMS dissociation from muscarinic acetylcholine receptor M2 of pig heart ventricle homogenates; n=5. In short, it runs like this: as §1
Assay [5] shares this target. As to the kind of experiment: Cooperativity for muscarinic acetylcholine receptor M2 of pig heart ventricle homogenates; n=5. Summed up:
as §2

For assay [6] the target is unchanged. As to the kind of experiment: Affinity for muscarinic acetylcholine receptor M2 of pig heart ventricle homogenates; n=5. In short, it runs like this:
as §2

The target is the same in assay [7]. As to the kind of experiment: Inhibition of [3H]NMS dissociation from muscarinic acetylcholine receptor M2 of pig heart ventricle homogenates; n=3. Summed up:
as §1

The target is the same in assay [8]. As to the kind of experiment: Cooperativity against muscarinic acetylcholine receptor M2 of pig heart ventricle homogenates; n=. Summed up: as §2
Assay [9] has the same target. Put plainly: Affinity for muscarinic acetylcholine receptor M2 of pig heart ventricle homogenates; n=3. Summed up:
as §2

Assay [10] has the same target. Put plainly: Inhibition of [3H]NMS dissociation from muscarinic acetylcholine receptor M2 of pig heart ventricle homogenates; n=11. Summed up:
as §1

Assay [11] has the same target. As to the kind of experiment: Cooperativity for muscarinic acetylcholine receptor M2 of pig heart ventricle homogenates; n=8. Summed up:
as §2

Assay [12] has the same target. As to the kind of experiment: Affinity for muscarinic acetylcholine receptor M2 of pig heart ventricle homogenates; n=8. In short, it runs like this:
as §2

As to `C[N+](C)(CCCCCC[N+](C)(C)CCCN1C(=O)c2cccc3cccc(c23)C1=O)CCCN1C(=O)c2ccccc2C1=O`, the pEC50 diss in assay [1] was determined as 6.94. This compound also displayed a p alpha in assay [2] of -0.2. Moreover, the pKA in assay [3] was 7.24.

On to `CC(C)(CN1C(=O)c2ccccc2C1=O)C[N+](C)(C)CCCCCC[N+](C)(C)CC(C)(C)CN1C(=O)c2cccc3cccc(c23)C1=O`, for which, in assay [4], the pEC50 diss came to 7.73. In addition, the p alpha in assay [5] amounted to 0.56. Moreover, the pKA in assay [6] amounted to 7.41.

`CC(C)(CN1C(=O)c2ccccc2C1=O)C[N+](C)(C)CCCCCC[N+](C)(C)CCCN1C(=O)c2cccc3cccc(c23)C1=O` yielded a pEC50 diss in assay [7] of 7.28. The p alpha in [8] is -0.01. The pKA in [9] worked out at 7.28.

Turning to `CC(C)(CN1C(=O)c2cccc3cccc(c23)C1=O)C[N+](C)(C)CCCCCC[N+](C)(C)CCCN1C(=O)c2ccccc2C1=O`, in assay [10], the pEC50 diss is 8.36. The p alpha in [11] was 0.37. The pKA in assay [12] amounted to 8.29.
